The values that follow come from PubChem BioAssay AID2097 (Broad Institute, 2009).

SMILES strings stand for the structures. Screen size: about 300,000 compounds; about 120 (0.04%) were called active.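 How the source made its calls: active means more than half of replicate wells score below -50%, meaning over 50% inhibition versus plate controls; inconclusive means some replicates but at most half score below -50%; inactive means no replicate scores below -50%.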 Shown is part of a subset that was picked to be rich in actives.

In this assay the target is Glycogen synthase kinase-3 beta (Homo sapiens) (UniProt P49841). Put plainly: blockers of GSK3B enzyme activity – biochemical, cell-free homogeneous, HTS, primary screen (AID 2097).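 Further: 0% = median DMSO wells and -100% = median GW8510 positive control wells.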 The settings on record: GST-GSK3beta kinase, ADP-Glo luminescence, 60 min; at 10 µM; stronger effect = lower value. The method, boiled down: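 Assay system: GST-fused GSK3beta enzyme, cell-free / Medium: Tris pH 7.5 buffer with MgCl2, DTT, BSA, heparin / Also added: peptide substrate plus 25 µM ATP (final) / Compound: 10 µM single point / Timing: kinase reaction with compound 60 min at room temperature / Detection: ADP-Glo luminescence / Benchmarks: DMSO neutral wells and GW8510 at 20 µM as positive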
Glycogen synthase kinase-3 beta (Homo sapiens), sequence (P49841 whole entry, looked up, the tested form may be a part): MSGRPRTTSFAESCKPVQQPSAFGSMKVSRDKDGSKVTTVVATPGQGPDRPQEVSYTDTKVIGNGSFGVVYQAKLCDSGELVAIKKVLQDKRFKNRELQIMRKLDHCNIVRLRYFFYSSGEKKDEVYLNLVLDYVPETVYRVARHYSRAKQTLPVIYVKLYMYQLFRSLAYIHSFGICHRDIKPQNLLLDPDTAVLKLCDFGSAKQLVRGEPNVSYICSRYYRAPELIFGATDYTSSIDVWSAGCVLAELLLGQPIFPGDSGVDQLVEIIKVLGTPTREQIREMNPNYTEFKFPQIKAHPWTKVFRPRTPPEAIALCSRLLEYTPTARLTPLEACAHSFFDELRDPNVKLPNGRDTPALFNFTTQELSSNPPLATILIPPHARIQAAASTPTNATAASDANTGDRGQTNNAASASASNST
Background: ADP-Glo first removes unused ATP, then detects ADP through luciferase.
As for `O=c1[nH]c2ccccc2n2c(-c3ccccc3)nnc12`, the activity score (negative = inhibition) is -0.961% (inactive). As to `CCCCN(C(=O)CSCC(=O)Nc1ccc(OC)cc1)c1c(N)n(CCC)c(=O)[nH]c1=O`, the activity score (negative = inhibition) was -1.15% (inactive). Under `Cc1nnsc1S(=O)(=O)Cc1ccccc1Cl` stands -0.424% (inactive); under `CC(=O)N1c2ccc(S(=O)(=O)N3CCCC(C(=O)Nc4ccc(C)cc4C)C3)cc2CC1C` (stereo unspecified), 0.432% (inactive); under `CCOC(OCC)c1ccc(/C=C\c2nccc(N)n2)cc1`, -5.66% (inactive). The figure for `Cc1cccc(CCNS(=O)(=O)c2ccc(S(=O)(=O)NC3CCCC3)cc2)c1` is -0.921% (inactive).

As to `COc1ccc(C)cc1N(C)C(=O)c1coc(=O)c2ccccc12`, the activity score (negative = inhibition) is 3.14% (inactive). The figure for `COc1ccc(Cl)cc1NC(=O)C(C)N1CCc2ccccc21` (stereo unspecified) is 0.322% (inactive); for `COC(=O)[C@]1(C)N[C@H](c2ccc(-c3ccc(Cl)c(Cl)c3)cc2)[C@@H]2C(=O)N(C)C(=O)[C@@H]21` it is -2.15% (inactive); for `Cc1cc(C)c(S(=O)(=O)c2ccccc2)c(OC(=O)c2c(F)cccc2Cl)n1` it is 7.18% (inactive). Consider `N#Cc1ccccc1Sc1ccccc1C(=O)OCC(=O)NC1CCCCC1`, for which the activity score (negative = inhibition) was 5.54% (inactive). The figure for `Cc1cc(Br)ccc1NC(=O)c1cnc(N2CCN(c3ccccn3)CC2)c2ccccc12` is -4.35% (inactive); for `Cc1nnc(NC(=O)CCC(=O)N2CCC(C)CC2)s1` it is 0.523% (inactive); for `Cc1ccc(NC(=O)c2ccc(CSc3ncnc4nc[nH]c34)cc2)c(C)c1` it is -7.49% (inactive).

In the case of `Cc1ccc2nc(NC(=O)CSc3nc(=O)n(CCCN(C)C)c4c3CCC4)sc2c1`, the activity score (negative = inhibition) was 2.91% (inactive). As for `Cn1c(=O)c(=O)n(C)c2cc(S(=O)(=O)CCC(=O)N3CCCCC3)ccc21`, the activity score (negative = inhibition) is 2.02% (inactive). The figure for `CCN(c1ccc2c(c1)OCO2)S(=O)(=O)c1cc(Br)cc2c1N(C(=O)C1CC1)CC2` is -2.85% (inactive); for `CCC1(CC)NC(=O)N(CC(=O)OCC(=O)Nc2ccc(C(F)(F)F)cc2)C1=O` it is -0.836% (inactive); for `COC(=O)c1cc2n(n1)CCCNC2=O` it is 2.64% (inactive). The figure for `O=C(NC1CCCC1)C(NS(=O)(=O)c1ccc(Br)s1)c1ccccc1` (stereo unspecified) is -0.275% (inactive). With `O=C(O)c1ccc2c(=O)n3c(nc2c1)/C(=C/c1ccc(OC(F)F)cc1OC(F)F)CC3`, the activity score (negative = inhibition) was -1.21% (inactive). The figure for `COCCNC(=O)C1CCN(S(=O)(=O)c2ccc3c(c2)OCCO3)CC1` is -2.22% (inactive); for `O=C(Nc1cccc(F)c1)N1C2CCC1CC(O)(c1cccnc1)C2` (stereo unspecified) it is 2.54% (inactive). On to `CC(C)NS(=O)(=O)c1ccc(OCC(=O)NC2CCCCCC2)cc1`, for which the activity score (negative = inhibition) is 1.95% (inactive). The figure for `CC(C)NC(=O)c1ccccc1S(=O)c1ccccc1C#N` (stereo unspecified) is -1.11% (inactive). For the molecule `CC(=O)Nc1nc2c(s1)C(=O)NCC(C)(C)C2`, the activity score (negative = inhibition) is 3.79% (inactive).
